According to ChEMBL document CHEMBL1139254, “Synthesis and in vitro activities of a new antiviral duplex drug linking Zidovudine (AZT) and Foscarnet (PFA) via an octadecylglycerol residue” (Bioorg Med Chem, 2009):
pEC50, pIC50: −log10 of the molar value.

How the values were obtained:
[1] = Therapeutic index, IC50 for human CEM-SS cells to EC50 for HIV1; format: cell-based; details: read-out: Ratio IC50/EC50
How it was run: (§1)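 Run at the National Cancer Institute (USA). The assay rests on HIV killing T4 lymphocytes. EC50 is the concentration protecting against virus cytopathic effect, and IC50 is 50% inhibition of cell growth. The therapeutic index is TI50 = IC50/EC50.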

Human alphaherpesvirus 1 [2] = assay: Antiviral activity against acyclovir-sensitive HSV1 K161 isolate replication in african green monkey Vero cells by plaque reduction assay; format: functional, organism-based; details: Human alphaherpesvirus 1, Vero
How it was run: (§2)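 HSV-1 was grown and assayed by plaque reduction in Vero cell monolayers in MEM with 10% FCS. Drug was diluted in MEM–10% FCS from a 100 mM PBS stock, and IC50 was read from the plaque counts. KOS-M was derived from KOS by 3 weeks of passage in 13 μM ACV.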

Human alphaherpesvirus 1 [3] = assay: Antiviral activity against acyclovir-sensitive HSV1 KOS isolate replication in african green monkey Vero cells by plaque reduction assay; format: functional, organism-based; details: Human alphaherpesvirus 1, Vero; how it was run: as §2
Human alphaherpesvirus 1 [4] = assay: Antiviral activity against acyclovir-sensitive HSV1 L177 isolate replication in african green monkey Vero cells by plaque reduction assay; format: functional, organism-based; details: Human alphaherpesvirus 1, Vero; how it was run: as §2
Human alphaherpesvirus 1 [5] = assay: Antiviral activity against acyclovir-resistant HSV1 L182 isolate replication in african green monkey Vero cells by plaque reduction assay; format: functional, organism-based; details: Human alphaherpesvirus 1, Vero; how it was run: as §2
Human alphaherpesvirus 1 [6] = assay: Antiviral activity against acyclovir-resistant HSV1 KOS-M isolate replication in african green monkey Vero cells by plaque reduction assay; format: functional, organism-based; details: Human alphaherpesvirus 1, Vero; how it was run: as §2
Human alphaherpesvirus 1 [7] = assay: Antiviral activity against acyclovir-resistant HSV1 K143 isolate replication in african green monkey Vero cells by plaque reduction assay; format: functional, organism-based; details: Human alphaherpesvirus 1, Vero; how it was run: as §2
Human betaherpesvirus 5 [8] = assay: Antiviral activity against ganciclovir-sensitive HCMV1 isolate replication in HFF cells by plaque reduction assay; format: functional, organism-based; details: Human betaherpesvirus 5, HFF
How it was run: (§3)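 Plaque reduction run as a modified, simplified micro-culture, cell-associated immediate-early assay on human foreskin fibroblast monolayers (passage 15–30) in MEM with 10% FCS. Drug was diluted in MEM–10% FCS from a 100 mM PBS stock. IC50 came from Probit analysis. Strain HCMV-3res carries the UL97 C603W mutation. U405 is a clinical isolate from a pediatric stem cell transplant recipient.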

Human betaherpesvirus 5 [9] = assay: Antiviral activity against ganciclovir-resistant HCMV U405 isolate replication in HFF cells by plaque reduction assay; format: functional, organism-based; details: Human betaherpesvirus 5, HFF; how it was run: as §3
[10] = tested on: Human immunodeficiency virus 1; assay: Antiviral activity against HIV1 infected in human CEM-SS cells assessed as inhibition of virus-induced cytopathic effect by plaque reduction assay; format: functional, organism-based; details: Human immunodeficiency virus 1, CEM-SS; how it was run: as §1
CEM-SS = assay: Growth inhibition of human CEM-SS cells; format: cell-based; how it was run: as §1
Human betaherpesvirus 5 [11] = assay: Antiviral activity against ganciclovir-resistant HCMV3 isolate replication in HFF cells by plaque reduction assay; format: functional, organism-based; details: Human betaherpesvirus 5, HFF; how it was run: as §3

SMILES	selectivity ratio [1]	pIC50 (Human alphaherpesvirus 1 [2])	pIC50 (Human alphaherpesvirus 1 [3])	pIC50 (Human alphaherpesvirus 1 [4])	pIC50 (Human alphaherpesvirus 1 [5])	pIC50 (Human alphaherpesvirus 1 [6])	pIC50 (Human alphaherpesvirus 1 [7])	pIC50 (Human betaherpesvirus 5 [8])	pIC50 (Human betaherpesvirus 5 [9])	pEC50 [10]	pIC50 (CEM-SS)	pIC50 (Human betaherpesvirus 5 [11])
CCCCCCCCCCCCCCCCCCOC[C@H](COP(=O)(O)C(=O)O)OP(=O)(O)OC[C@H]1O[C@@H](n2cc(C)c(=O)[nH]c2=O)C[C@@H]1N=[N+]=[N-]	454	5.64	5.40	5.72	5.73	5.47	5.34	5.56	5.37	6.77	4.03	5.93
Nc1nc2c(ncn2COCCO)c(=O)[nH]1 [ACYCLOVIR]	–	6.24	5.52	6.49	5.02	4.51	4.12	–	–	–	–	–
O=C(O)P(=O)(O)O [FOSCARNET]	–	–	3.90	4.19	4.34	3.95	–	–	3.40	–	–	4.17
Nc1nc2c(ncn2COC(CO)CO)c(=O)[nH]1 [GANCICLOVIR]	–	–	–	–	–	–	–	5.49	–	–	–	4.79
